A selection: hits, their analogues and other compounds. The true share with any hit is near 2.2%.
BaF3 parental: reduces parental Ba/F3 cell viability, JAK2V617F counter-screen; CellTiter-Glo ATP luminescence; inhibition, % at 5.6 µM; actives 1.1% (n = 220,000); AID 1486;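 active = inhibition above a per-campaign cutoff, the mean inhibition of all tested compounds plus 3 SD, cut at about 27% in these data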;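 also: 0% = DMSO wells and 100% = JAK Inhibitor I control wells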
APP 5UTR inh: APP translation inhibition | SH-SY5Y APP 5'UTR-luciferase reporter, luminescence | inhibition, % at 2 µM | actives 0.82% (n = 190,000) | AID 1285;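 active = inhibition above a set limit, derived from the sample mean plus 3 SD, cut at about 45% in these data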
MT stabilizer: stabilizes microtubules in HeLa cells; HeLa tubulin immunostaining HCS, 24 h; share of cells brighter than vehicle mean+2SD; % tubulin-high responders, % at 10 µM; actives 0.83% (n = 200,000); AID 2205;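 active = plate Z-score above 3 for both tubulin-high and condensed-nucleus cell shares, with cell loss under 80%, at 10 µM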;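 also: anti alpha tubulin signal scored within the nucleus-defined area of each cell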
IEC-6 tox: counter-screen for KLF5 inhibitors: cytotoxicity in IEC-6 cells. IEC-6 cytotoxicity, luminescence viability. inhibition, % at 5 µM. actives 0.78% (n = 290,000); in the data active = inhibition above about 22%;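 also: 0% = plate median of test compound wells and 100% = cytotoxic reference compound wells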
Ba/F3 V617F tox: reduce viability of Ba/F3 cells dependent on JAK2V617F | actives 1.1% (n = 220,000) | Ba/F3 EpoR-JAK2V617F viability, ATP luminescence | inhibition, % at 5.6 µM;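 active = inhibition above the campaign mean plus 3 SD over all tested compounds, cut at about 24% in these data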;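 also: cytokine-independent growth of Ba/F3 cells driven by EpoR plus mutant JAK2; 0% = DMSO-treated cells and 100% = JAK inhibitor I control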
b-catenin transl: alters nuclear translocation of beta-catenin in HeLa cells. AID 1665. nuclear translocation activity, % at 5 µM. actives 0.3% (n = 190,000). immunofluorescence imaging;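 active = nuclear translocation activity above 50% at 5 µM, with a well cell count of 50 or more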;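 also: per-cell ratio of nuclear to cytoplasmic median beta-catenin stain intensity; plate controls were DMSO negative control for no effect and GSK-3 inhibitor IX positive control for full effect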
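assay system = human HeLa cells, endogenous beta-catenin | times = compound treatment 24 h, 37°C, 5% CO2 | detection = Anti-beta-catenin immunofluorescence on PFA-fixed, Triton-permeabilized cells, DAPI nuclei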
Starred values were filed as active, the others as inactive; . = no result shown.

SMILES | BaF3 parental | APP 5UTR inh | MT stabilizer | IEC-6 tox | Ba/F3 V617F tox | b-catenin transl
COC(=O)Nc1nc(C)c(C(=O)c2ccccc2)s1 | 8 | -4 | 8 | 4 | 4 | 56*
CC(C)Nc1ccc(Nc2ccnc3cc4ccccc4cc23)cc1 | 11 | . | . | 12 | 18 | -2
CN1CCN(c2ccc(-c3ccc4ccccc4n3)cc2)CC1 | 11 | 51* | 3 | 8 | 14 | 14
O=C(Nc1ccc2ccccc2c1)c1cnccn1 | 8 | -157 | 1 | 1 | 3 | -2
O=C(Cn1ncc2c1-c1ccccc1OC2)N1CCc2ccccc21 | 4 | -15 | 4 | 2 | -1 | 0
CN1/C(=C\C(=O)Nc2cccnc2)c2ccccc2CC1(C)C | 36* | -5 | 4 | -2 | -2 | -2
O=C(/C=C/c1ccco1)N1CCc2ccccc21 | 3 | -250 | 2 | 6 | 1 | -3
CN(C)c1ccc(C(=O)c2ccc(N(C)C)c(N)c2)cc1N | 10 | -4 | 23* | 4 | -2 | 5
O=C(N/N=C/c1ccco1)c1ccc(Br)o1 | 96* | -2 | 3 | -1 | -5 | -1
O=C(NC(=S)Nc1cccc(Cl)c1N1CCCCC1)c1cccs1 | 3 | -3 | 26* | 3 | 0 | 0
COc1cc2ccccc2cc1C(=O)Nc1ccc(Cc2ccncc2)cc1 | 8 | -5 | 50* | -5 | -2 | 3
COc1ccc(/C=C2/SC(=O)N(CCC(=O)Nc3ccccc3C(=O)O)C2=S)cc1 | . | . | . | -1 | . | .
O=C(NC(=S)Nc1cccc2cccnc12)c1ccccc1 | 102* | -8 | 1 | -2 | -5 | 0
COc1cccc(C2CC(=O)Nc3cc(OC)c(OC)cc32)c1 (centres undefined) | . | . | . | -14 | . | .
CCCOc1ccc(C(=O)Nc2nc(C)c(Cc3ccc4c(c3)OCO4)s2)cc1 | 3 | -3 | 13 | 5 | 2 | 2
CCOC(=O)N1CCN(c2c(NCc3cccs3)c(=O)c2=O)CC1 | 8 | -14 | 20* | 1 | -2 | .
COC(CNC(=O)c1coc2nc3ccccc3nc12)OC | -5 | . | . | -1 | -3 | 0
O=C(Nc1ccccc1OC(F)F)c1cccc(S(=O)(=O)N2CCCC2)c1 | . | . | . | -3 | . | .
C=CCOc1c(Cl)cc(CNCCCN2CCOCC2)cc1OC | . | . | . | -1 | . | .
CCc1ccc(/C=C2\SC(=S)N(CCCC(=O)Nc3ccccn3)C2=O)cc1 | 4 | 51* | 2 | -4 | -1 | 0
CCCCn1c(=N)n(CC(O)COc2cccc(C)c2)c2ccccc21 (centres undefined) | 40* | -5 | 6 | 7 | 17 | -8
Clc1ccc(Nc2ncnc3ccc(Br)cc23)cc1 | 11 | 10 | 1 | 26* | 5 | 17
CCc1ccccc1S(=O)(=O)c1c(C)cc(C)nc1Cl | . | . | . | 10 | . | .
O=C(c1ccccc1F)N1CCN(C(=O)C(c2ccccc2)c2ccccc2)CC1 | . | . | . | 2 | . | .
CCCOc1ccccc1C1CC(=O)NC(C)=C1C(=O)OCC(C)C (centres undefined) | 4 | -11 | 2 | 3 | 2 | 1
SMILES | BaF3 parental | APP 5UTR inh | MT stabilizer | IEC-6 tox | Ba/F3 V617F tox | b-catenin transl
CCOC(=O)C(CC)/C(C)=N\NC(=O)c1ccccc1O (centres undefined) | 9 | 52* | 2 | -4 | 10 | 2
Cc1c(C(=O)NCCS(=O)(=O)N2CCN(c3ccccc3F)CC2)cccc1[N+](=O)[O-] | . | . | . | 3 | . | .
O=C(N/N=C\c1ccc(Cl)s1)c1ccc(Cn2cccn2)o1 | 9 | 13 | 2 | -2 | 1 | 0
O=C(Nc1ccc(Br)cn1)c1ccc2nccnc2c1 | 4 | -21 | 12* | -3 | -5 | .
COc1ccc(-c2nc(NC(=O)C3CC(=O)N(c4ccc5c(c4)OCCO5)C3)sc2C)cc1 (centres undefined) | 53* | -6 | 11* | 6 | 45* | .
Cc1cccc(NC(=O)c2sc(C)nc2C)c1 | 1 | -33 | 3 | 7 | 2 | -2
O=Cc1ccc(O)c2ncccc12 | 53* | . | . | 100* | 8 | 1
CCOC(=O)c1ccc(CC2S/C(=C(\C#N)C(C)=O)NC2=O)cc1 (centres undefined) | 4 | 12 | 1 | -3 | -1 | 2
O=C(Nc1ccc(N2CCCCCC2)cc1)c1ccccc1Cl | 3 | -107 | 11* | 11 | 9 | 32
CN(CC(=O)Nc1cccc(F)c1)C(=O)CC1CC2CCC1C2 (centres undefined) | . | . | . | 3 | . | .
CCc1ccc2[nH]c3nc(N/N=C/c4ccc(O)cc4O)nnc3c2c1 | . | . | . | -2 | . | .
CCCCc1cc(=O)oc2cc(OCC(=O)Nc3cccnc3)c(Cl)cc12 | . | . | . | 5 | . | .
CC(C)[C@H](NC(=O)N1c2ccccc2NC(=O)[C@@H]1C(C)C)C(=O)N1CCC(C(=O)O)CC1 | . | . | . | 3 | . | .
CCN(CC)CCN(C(=O)CCS(=O)(=O)c1ccccc1)c1nc2cc3c(cc2s1)OCO3 | . | . | . | 1 | . | .
Cc1ccccc1C(=O)NC(CC(C)C)C(=O)N1CCN(c2ccccc2)CC1 (centres undefined) | . | . | . | -8 | . | .
CCOc1ccc(-c2cc(CCCC(=O)NCCCOC)no2)cc1 | 7 | 49* | 5 | 0 | 5 | 0
O=C(O)c1ccc(NC(=O)c2cccc(S(=O)(=O)Nc3ccc(C(=O)O)cc3)c2)cc1 | . | . | . | 0 | . | .
CCCC(=O)N1c2ccccc2C(=C2SC(C(=O)OC)=C(C(=O)OC)S2)C(=S)C1(C)C | 6 | 1 | 42* | 1 | 1 | -1
O=C1c2cccc3c([N+](=O)[O-])ccc(c23)C(=O)N1c1ccc(Cl)cn1 | -1 | 78* | 60 | 0 | -2 | 1
Cc1ccc(-c2c[n+](Cc3ccc(Cl)cc3)c3n2CCC3)cc1 | 73* | . | . | 3 | 87* | 0
CCC(=O)NC(c1ccccc1OC)c1ccc2cccnc2c1O (centres undefined) | 68* | 89* | 1 | 19 | 61* | -3
CCc1ccccc1NC(=O)CCS(=O)(=O)c1ccc(OC)cc1 | . | . | . | -2 | . | .
O=[N+]([O-])c1ccc(N=Nc2c(Cl)cc(O)cc2Cl)cc1 | 95* | . | . | 13 | 81* | 1
CCCCC(=O)NC(c1ccccc1Cl)c1ccc2cccnc2c1O (centres undefined) | . | . | . | 19 | . | .
CCOc1ccc2cc(C#N)c(SCC(=O)NC(C)CC)nc2c1 (centres undefined) | 3 | -9 | 44* | 1 | 2 | 28
COc1ccccc1-n1nc(C(=O)O)c2ccccc2c1=O | 69* | -14 | 3 | -3 | -3 | .
COc1nc(OC)nc(Oc2ccc(Cl)cc2[N+](=O)[O-])n1 | -5 | 5 | 3 | 0 | -7 | -3
COc1ccc(/C=N/NC(=O)c2ccc(Br)cc2)cc1Cn1cc(Cl)cn1 | 5 | -4 | 4 | 6 | 2 | 1
O=C(NC1CCCCC1)c1ccc(-c2cccc([N+](=O)[O-])c2)o1 | . | . | . | 0 | . | .

Screening results from PubChem BioAssay.
